# ChEMBL document CHEMBL1156302, “Discovery of a synthetic dual inhibitor of HIV and HCV infection based on a tetrabutoxy-calix[4]arene scaffold” (Bioorg Med Chem Lett, 2010)
# Active and inactive are the calls of the source. The calls are words filed in the database; no cut-off is given here.
# Key:
# CCRF-CEM = assay: Cytotoxicity against HCV infected human CEM cells; format: cell-based
# Hepatitis C virus = assay: Antiviral activity against HCV infected in human CEM cells assessed as inhibition of viral replication; format: functional, organism-based, Hepacivirus hominis; details: CCRF-CEM
# [1] = system: Human immunodeficiency virus 1; assay: Antiviral activity against HIV1 infected in human MT2 cells; format: functional, organism-based; details: Human immunodeficiency virus 1, MT2
# MT2 = assay: Cytotoxicity against human MT2 cells; format: cell-based
# Summary of the method: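 Cell toxicity was measured in MT-2 human T cells bearing HTLV-1 and expressed as ID50.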
# [2] = Inhibition of VEGF binding to VEGFR
# [3] = Inhibition of PDGF binding to PDGFR
# Human alphaherpesvirus 2 = assay: Antiviral activity against HSV2 assessed as inhibition of viral replication; format: functional, organism-based
# Human alphaherpesvirus 1 = assay: Antiviral activity against HSV1 assessed as inhibition of viral replication; format: functional, organism-based
# [4] = system: Human immunodeficiency virus 1; assay: Antiviral activity against HIV1 infected in human TZM-bl cells; format: functional, organism-based
# Summary of the method: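 Host cells were TZM-bl, a HeLa line carrying firefly luciferase driven by an HIV promoter.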
# [5] = system: Human immunodeficiency virus 1; assay: Antiviral activity against HIV1 infected in human CEMx174 cells; format: functional, organism-based
# Hepatitis B virus = assay: Antiviral activity against HBV assessed as inhibition of viral replication; format: functional, organism-based
Structure (SMILES),IC50 (CCRF-CEM) [µM],IC50 (Hepatitis C virus) [µM],IC50 [1] [µM],IC50 (MT2) [µM],IC50 [2] [µM],IC50 [3] [µM],Activity (Human alphaherpesvirus 2),Activity (Human alphaherpesvirus 1),Activity [4],Activity [5],Activity (Hepatitis B virus)
O=C(O)c1cc(NC(=O)c2cc3c(OCc4ccccc4)c(c2)Cc2cc(C(=O)Nc4cc(C(=O)O)cc(C(=O)O)c4)cc(c2OCc2ccccc2)Cc2cc(C(=O)Nc4cc(C(=O)O)cc(C(=O)O)c4)cc(c2OCc2ccccc2)Cc2cc(C(=O)Nc4cc(C(=O)O)cc(C(=O)O)c4)cc(c2OCc2ccccc2)C3)cc(C(=O)O)c1,0.46,1.4,0.3,18,,,,,,,
CCCCOc1c2cc(C(=O)N[C@@H](CCC(=O)O)C(=O)O)cc1Cc1cc(C(=O)N[C@@H](CCC(=O)O)C(=O)O)cc(c1OCCCC)Cc1cc(C(=O)N[C@H](CCC(=O)O)C(=O)O)cc(c1OCCCC)Cc1cc(C(=O)N[C@@H](CCC(=O)O)C(=O)O)cc(c1OCCCC)C2,100,4.1,2.4,> 50,,,,,,,
CCCCOc1c2cc(C(=O)Nc3cc(C(=O)O)cc(C(=O)OCc4ccccc4)c3)cc1Cc1cc(C(=O)Nc3cc(C(=O)O)cc(C(=O)OCc4ccccc4)c3)cc(c1OCCCC)Cc1cc(C(=O)Nc3cc(C(=O)O)cc(C(=O)OCc4ccccc4)c3)cc(c1OCCCC)Cc1cc(C(=O)Nc3cc(C(=O)O)cc(C(=O)OCc4ccccc4)c3)cc(c1OCCCC)C2,12.5,25.6,> 50,> 50,0.48,0.19,,,,,
O=C(O)c1cc2c(OCc3ccccc3)c(c1)Cc1cc(C(=O)O)cc(c1OCc1ccccc1)Cc1cc(C(=O)O)cc(c1OCc1ccccc1)Cc1cc(C(=O)O)cc(c1OCc1ccccc1)C2,50,> 50,37.1,> 50,,,,,,,
CCCCOc1c2cc(C(=O)NCCN)cc1Cc1cc(C(=O)NCCN)cc(c1OCCCC)Cc1cc(C(=O)NCCN)cc(c1OCCCC)Cc1cc(C(=O)NCCN)cc(c1OCCCC)C2,< 12.5,5.7,< 16,16,,,,,,,
CCCCOc1c2cc(C(=O)Nc3cc(C(=O)O)cc(C(=O)NC4CCCCC4)c3)cc1Cc1cc(C(=O)Nc3cc(C(=O)O)cc(C(=O)NC4CCCCC4)c3)cc(c1OCCCC)Cc1cc(C(=O)Nc3cc(C(=O)O)cc(C(=O)NC4CCCCC4)c3)cc(c1OCCCC)Cc1cc(C(=O)Nc3cc(C(=O)O)cc(C(=O)NC4CCCCC4)c3)cc(c1OCCCC)C2,> 50,4.1,> 50,> 50,> 10,0.29,,,,,
O=C(O)c1cc2c(O)c(c1)Cc1cc(C(=O)O)cc(c1O)Cc1cc(C(=O)O)cc(c1O)Cc1cc(C(=O)O)cc(c1O)C2,> 50,> 50,> 50,> 50,,,,,,,
CCCCOc1c2cc(C(=O)Nc3cc(C(=O)O)cc(C(=O)O)c3)cc1Cc1cc(C(=O)Nc3cc(C(=O)O)cc(C(=O)O)c3)cc(c1OCCCC)Cc1cc(C(=O)Nc3cc(C(=O)O)cc(C(=O)O)c3)cc(c1OCCCC)Cc1cc(C(=O)Nc3cc(C(=O)O)cc(C(=O)O)c3)cc(c1OCCCC)C2,50,1.8,0.36,> 50,4.96,2.62,inactive,inactive,Active,Active,inactive
O=C(O)c1cc(NC(=O)c2cc3c(O)c(c2)Cc2cc(C(=O)Nc4cc(C(=O)O)cc(C(=O)O)c4)cc(c2O)Cc2cc(C(=O)Nc4cc(C(=O)O)cc(C(=O)O)c4)cc(c2O)Cc2cc(C(=O)Nc4cc(C(=O)O)cc(C(=O)O)c4)cc(c2O)C3)cc(C(=O)O)c1,,> 50,6.7,> 50,,,,,,,
CCCCOc1c2cc(C(=O)O)cc1Cc1cc(C(=O)O)cc(c1OCCCC)Cc1cc(C(=O)O)cc(c1OCCCC)Cc1cc(C(=O)O)cc(c1OCCCC)C2,,30.1,2.9,13,,,,,,,
